Data from ChEMBL document CHEMBL4316620, “Dihydropyrrolones as bacterial quorum sensing inhibitors” (Bioorg Med Chem Lett, 2019).
Activity calls are given as the source filed them. The calls are words filed in the database; no cut-off is given here.

Assays:
[1] = system: Pseudomonas aeruginosa; assay: Inhibition of biofilm formation in Pseudomonas aeruginosa PAO1 at 250 uM incubated for 6 hrs by crystal violet staining based method; assay type: functional; conditions: for inhibition at 250 µM: PAO1, 6 h
In short: (§1)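 P. aeruginosa PA01 biofilm. Cultures grown with or without test compound for 6 h. Biofilm biomass quantified by crystal violet staining (OD550). % inhibition calculated relative to DMSO control.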

[2] = system: Pseudomonas aeruginosa; assay: Toxicity in Pseudomonas aeruginosa MH602 PlasB::gfp assessed as inhibition of bacterial growth at 250 uM incubated for 15 hrs by spectrophotometry; assay type: organism-based; conditions: MH602, 15 h, read-out: GI
[3] = system: Pseudomonas aeruginosa; assay: Inhibition of biofilm formation in Pseudomonas aeruginosa PAO1 at 62.5 uM incubated for 6 hrs by crystal violet staining based method; assay type: functional; conditions: PAO1, 6 h; in short: as §1
[4] = Inhibition of quorum sensing system in Pseudomonas aeruginosa MH602 PlasB::gfp at 250 uM incubated for 15 hrs by GFP reporter gene assay
In short: (§2)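 Reporter strain P. aeruginosa PlasB::gfp (PAMH602) makes its own AHL; lasB promoter drives GFP-ASV. Cultures incubated with compound over 250–31.25 µM at 37 °C for 15 h, then GFP fluorescence read at 535 nm. QSI expressed as % relative to untreated PAMH602 negative control. Furanone positive control.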

[5] = system: Pseudomonas aeruginosa; assay: Toxicity in Pseudomonas aeruginosa MH602 PlasB::gfp assessed as inhibition of bacterial growth at 31.25 uM incubated for 15 hrs by spectrophotometry; assay type: organism-based; conditions: MH602, 15 h, read-out: GI
[6] = Inhibition of quorum sensing system in Pseudomonas aeruginosa MH602 PlasB::gfp at 125 uM incubated for 15 hrs by GFP reporter gene assay; in short: as §2
[7] = system: Pseudomonas aeruginosa; assay: Toxicity in Pseudomonas aeruginosa MH602 PlasB::gfp assessed as inhibition of bacterial growth at 62.5 uM incubated for 15 hrs by spectrophotometry; assay type: organism-based; conditions: MH602, 15 h, read-out: GI
[8] = Inhibition of quorum sensing system in Pseudomonas aeruginosa MH602 PlasB::gfp at 31.25 uM incubated for 15 hrs by GFP reporter gene assay; in short: as §2
[9] = Inhibition of quorum sensing system in Pseudomonas aeruginosa MH602 PlasB::gfp at 62.5 uM incubated for 15 hrs by GFP reporter gene assay; in short: as §2
[10] = system: Pseudomonas aeruginosa; assay: Toxicity in Pseudomonas aeruginosa MH602 PlasB::gfp assessed as inhibition of bacterial growth at 125 uM incubated for 15 hrs by spectrophotometry; assay type: organism-based; conditions: MH602, 15 h, read-out: GI

SMILES | inhibition [4] | inhibition [6] | inhibition [8] | inhibition [9] | inhibition at 250 µM [1] | inhibition at 250 µM [2] | inhibition at 62.5 µM [3] | inhibition at 31.25 µM [5] | inhibition at 62.5 µM [7] | inhibition at 125 µM [10] | inhibition [1]
C=C1C(c2ccccc2F)=CC(=O)N1c1ccc(Cl)cc1 | 59.4% | 57.9% | 36.2% | 51.6% | 46.5% | ≤ 15% | – | ≤ 15% | ≤ 15% | ≤ 15% | –
O=C1C=C(c2ccccc2F)CN1 | 67.9% | 48.8% | 24.4% | 30.5% | 10.9% | ≤ 15% | – | ≤ 15% | ≤ 15% | ≤ 15% | –
C=C1NC(=O)C(C)=C1c1ccc(F)cc1 | 66.5% | 59.9% | 26.3% | 32.1% | 4.4% | ≤ 15% | – | ≤ 15% | ≤ 15% | ≤ 15% | –
O=C1C=C(c2cccc(F)c2)CN1 | 67.2% | 45.5% | 22.4% | 24% | 21.4% | ≤ 15% | – | ≤ 15% | ≤ 15% | ≤ 15% | –
O=C1C=C(c2ccc(Br)cc2)CN1 | 65.9% | 42.8% | 21.9% | 25% | – | ≤ 15% | – | ≤ 15% | ≤ 15% | ≤ 15% | inactive
C=C1C(c2ccccc2F)=CC(=O)N1c1ccccc1 | 63.7% | 60.9% | 46.4% | 56.9% | 38.2% | ≤ 15% | – | ≤ 15% | ≤ 15% | ≤ 15% | –
C=C1C(c2ccccc2F)=CC(=O)N1c1ccc(Br)cc1 | 60.7% | 54.9% | 39.7% | 48.4% | 49.2% | ≤ 15% | – | ≤ 15% | ≤ 15% | ≤ 15% | –
C=C1NC(=O)C=C1c1ccc(CC)cc1 | 67.9% | 59.6% | 32.5% | 35.1% | 38.9% | ≤ 15% | – | ≤ 15% | ≤ 15% | ≤ 15% | –
C=C1NC(=O)C=C1c1cccc(C(F)(F)F)c1 | 74.4% | 67.9% | 35.4% | 57.1% | 50.3% | ≤ 15% | – | ≤ 15% | ≤ 15% | ≤ 15% | –
C=C1C(c2ccccc2F)=CC(=O)N1c1cccc(F)c1 | 61.1% | 55.2% | 24% | 41.8% | 58.9% | ≤ 15% | – | ≤ 15% | ≤ 15% | ≤ 15% | –
C=C1NC(=O)C=C1c1ccc(F)cc1 | 82.4% | 76.3% | 33.3% | 60.2% | 46.1% | 15 to 30% | – | ≤ 15% | ≤ 15% | ≤ 15% | –
O=C1C=C(c2ccccc2)CN1 | 57.7% | 60.8% | 31.7% | 32.4% | 14.4% | ≤ 15% | – | ≤ 15% | ≤ 15% | ≤ 15% | –
C=C1NC(=O)C=C1c1ccc(Cl)cc1 | 73.8% | 64.6% | 33.3% | 49.4% | 60.9% | ≤ 15% | – | ≤ 15% | ≤ 15% | ≤ 15% | –
C=C1NC(=O)C=C1c1ccc(Br)cc1 | 82.3% | 75.2% | 63.1% | 66.9% | 62.5% | 15 to 30% | – | ≤ 15% | ≤ 15% | ≤ 15% | –
O=C1C=C(c2ccc(Cl)cc2)CN1 | 61.5% | 42.7% | 22.6% | 26.4% | 9.6% | ≤ 15% | – | ≤ 15% | ≤ 15% | ≤ 15% | –
COc1ccc(C2=CC(=O)NC2)cc1 | 66.5% | 48.5% | 26.9% | 27.2% | – | ≤ 15% | – | ≤ 15% | ≤ 15% | ≤ 15% | inactive

Further lines, with some results ahead:

inhibition [4] | inhibition [6] | inhibition [8] | inhibition [9] | SMILES | inhibition at 250 µM [1] | inhibition at 250 µM [2] | inhibition at 62.5 µM [3] | inhibition at 31.25 µM [5] | inhibition at 62.5 µM [7] | inhibition at 125 µM [10] | inhibition [1]
86% | 75% | 49.9% | 59.9% | C=C1C(c2ccc(Br)cc2)=CC(=O)N1c1ccsc1 | 87.4% | > 30% | 47% | ≤ 15% | ≤ 15% | 15 to 30% | –
73.3% | 61.8% | 14.4% | 32.1% | C=C1C(c2ccc(Br)cc2)=CC(=O)N1c1ccc(OC)cc1 | 54.9% | ≤ 15% | – | ≤ 15% | ≤ 15% | ≤ 15% | –
78.6% | 62% | 22% | 39.2% | C=C1C(c2ccc(Br)cc2)=CC(=O)N1c1ccccc1 | 35.2% | 15 to 30% | – | ≤ 15% | ≤ 15% | ≤ 15% | –
54.3% | 50.5% | 8.81% | 40.4% | C=C1C(c2ccc(Br)cc2)=CC(=O)N1c1ccc(Br)cc1 | 17% | ≤ 15% | – | ≤ 15% | ≤ 15% | ≤ 15% | –
50.9% | 49.1% | 5.8% | 47.7% | C=C1C(c2ccc(Br)cc2)=CC(=O)N1c1cccc(F)c1 | 29.3% | ≤ 15% | – | ≤ 15% | ≤ 15% | ≤ 15% | –
52.4% | 50.3% | 7.39% | 44.9% | C=C1C(c2ccc(Br)cc2)=CC(=O)N1c1ccc(Cl)cc1 | 43.8% | ≤ 15% | – | ≤ 15% | ≤ 15% | ≤ 15% | –
73.2% | 60.3% | 12.6% | 37.7% | C=C1C(c2ccc(Br)cc2)=CC(=O)N1c1cccc(Br)c1 | 47.1% | ≤ 15% | – | ≤ 15% | ≤ 15% | ≤ 15% | –
